Results pooled from the literature.
Protocols differ between the studies behind these lines.
BTK: Tyrosine-protein kinase BTK (BTK, Homo sapiens, UniProt Q06187)

SMILES	target	test	setting	endpoint	value
CN(C)CCOC(=O)COc1ccc(Cl)cc1	D(4) dopamine receptor (DRD4, Homo sapiens, UniProt P21917)	ligand displacement, radioligand	1 µM, cell membranes	inhibition	-12.4%
Cc1cc(O)c(-c2ccc([C@@H](C)CN(C)C)cc2)c2c1[nH]c(=O)c1sccc12	Ribosomal protein S6 kinase alpha-5, N-terminal kinase domain (RPS6KA5, Homo sapiens, UniProt O75582)	enzyme activity, inhibitor	0.1 µM	inhibition	3.82%
Cc1cc(-c2ccnc3[nH]cc(F)c23)cc(F)c1[C@@]1(O)[C@H](C)CN(C(=O)CN)C[C@@H]1C	RAC-beta serine/threonine-protein kinase (AKT2, Homo sapiens, UniProt P31751)	enzyme activity, inhibitor	0.1 µM	remaining activity	113%
C1=C/COCc2cc(ccc2OCCN2CCCC2)Nc2nccc(n2)-c2cccc(c2)COC/1	Myosin light chain kinase, smooth muscle (MYLK, Homo sapiens, UniProt Q15746)	binding	0.1 µM	remaining binding	83%
Cc1nc(Nc2ncc(C(=O)Nc3c(C)cccc3Cl)s2)cc(N2CC[C@H](O)C2)n1	BTK	enzyme activity, inhibitor, mobility shift	1 nM	inhibition	72%
N#Cc1ccc(NC(=O)Nc2ccccc2)cc1	Mast/stem cell growth factor receptor Kit (KIT, Homo sapiens, UniProt P10721, D816V)	cell-free assay, competition with immobilised ligand	25 µM	remaining binding	89%
[2H]c1cc(C)c(NC(=O)c2cnc(Nc3cc(N4CC[C@@H](N)C4)nc(C)n3)s2)c(Cl)c1	BTK	enzyme activity, inhibitor, mobility shift	1 nM	inhibition	52%
CCCCC(=O)Nc1ccc(-c2ccc3ncn(CCC)c(=O)c3c2)cn1	Mast/stem cell growth factor receptor Kit (KIT, Homo sapiens, UniProt P10721, T670I/V559D)	binding, competition with immobilised ligand	0.5 µM	remaining binding	79%
C#Cc1cc(-c2cc(Nc3nc(N[C@@H](C)c4ccc(F)cn4)ncc3Cl)n[nH]2)ccc1C=O	Mitogen-activated protein kinase kinase kinase 19 (MAP3K19, Homo sapiens, UniProt Q56UN5)	enzyme activity, inhibitor	0.2 µM	inhibition	3.1%
O=C(COc1ccc(Cl)c(F)c1)NC12CC(NC(=O)c3cnc(C(F)F)cn3)(C1)C2	Translation initiation factor eIF2B subunit beta/Translation initiation factor eIF2B subunit delta (Homo sapiens, UniProt P49770+Q9UI10)	ligand displacement, TR-FRET	100 µM	inhibition	100%
[2H]c1cc(C)c(NC(=O)c2cnc(Nc3cc(N4CCCCC4)nc(C)n3)s2)c(Cl)c1	BTK	enzyme activity, inhibitor, mobility shift	100 pM	inhibition	> 50%
C[C@H](NC(=O)C(=O)Nc1ccccc1C(C)(C)C)C(=O)N[C@@H](CC(=O)O)C(=O)COc1c(F)c(F)cc(F)c1F	Caspase-8 (CASP8, Homo sapiens, UniProt Q14790)	enzyme activity, inhibitor		kinact/KI	2.74e+06 M⁻¹ s⁻¹
Cc1nc(Nc2ncc(C(=O)Nc3c(C)cccc3Cl)s2)cc(N2CCCCC2)n1	BTK	enzyme activity, inhibitor, mobility shift	1 nM	inhibition	56%
COc1ccc2oc(-c3ccc4nc(N)oc4c3)c/c(=N\c3ccccc3NC(=O)CCN)c2c1	Casein kinase II subunit alpha (CSNK2A1, Homo sapiens, UniProt P68400)	binding	1 µM	remaining binding	106%
